Assay results reported in ChEMBL document CHEMBL1139333, “Search for new pharmacophores for antimalarial activity. Part I: synthesis and antimalarial activity of new 2-methyl-6-ureido-4-quinolinamides” (Bioorg Med Chem, 2009).
Values after ≈ are worked out from the molar mass of the structure shown.

Experiments:
[1] = system: Plasmodium yoelii; assay: Antimalarial activity as parasitaemia after 28 days against chloroquine-resistant Plasmodium yoelii N67 infected Swiss mice (Mus musculus) at 50 mg/kg peroral dose over 7 days; format: functional; settings: route oral
[2] = system: Plasmodium falciparum; assay: Antimalarial activity against chloroquine-sensitive Plasmodium falciparum 3D7 infected erythrocytes after 72 hrs by MSF assay; settings: 3D7, 72 h
[3] = system: Plasmodium falciparum; assay: Antimalarial effect as schizonticidal activity against chloroquine-sensitive Plasmodium falciparum 3D7 after 40 hrs; settings: 3D7, 40 h
[4] = system: Plasmodium yoelii; assay: Antimalarial activity as parasitaemia after 28 days against chloroquine-resistant Plasmodium yoelii N67 infected Swiss mice (Mus musculus) at 50 mg/kg peroral dose over 4 days; format: functional; settings: route oral
Method in brief: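 Swiss mice (25 g, either sex, n=5) infected on day 0 with 1 × 10⁶ P. yoelii N67 chloroquine-resistant parasitized cells. Test compounds were given orally as an aqueous suspension at 50 mg/kg from day 0 to 3; vehicle controls were run alongside. Parasitaemia was counted on tail-vein thin smears on days 4, 7, 14, 21 and 28, or until death.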

[5] = Selectivity index, ratio of CC50 for african green monkey (Cercopithecus aethiops) Vero cells to IC50 for Plasmodium falciparum 3D7; format: functional

| SMILES | Activity [1] [%] | IC50 [2] [µg/mL] | MIC [3] [µg/mL] | Activity [4] [%] | Selectivity Index [5] |
| --- | --- | --- | --- | --- | --- |
| Cc1cc(NC(=O)c2ccccc2Cl)c2cc(NC(=O)Nc3cccc(Cl)c3)ccc2n1 | 9.77 | 0.22 (≈ 0.472 µM) | 0.5 (≈ 1.07 µM) | 4.23 | 32.1 |
| CC(=O)c1cccc(NC(=O)Nc2ccc3nc(C)cc(NC(=O)CN4CCN(C)CC4)c3c2)c1 |  | 0.146 (≈ 0.308 µM) | 0.5 (≈ 1.05 µM) |  | 524.5 |
| CC(=O)c1ccc(NC(=O)Nc2ccc3nc(C)cc(NC(=O)c4ccccc4Cl)c3c2)cc1 | 5.98 |  | 2 (≈ 4.23 µM) | 3.03 |  |
| Cc1cc(NC(=O)CN2CCCCC2)c2cc(NC(=O)Nc3cccc(C(F)(F)F)c3)ccc2n1 |  | 0.0335 (≈ 0.069 µM) | 0.25 (≈ 0.515 µM) |  | 214.3 |
| Cc1cc(NC(=O)CN2CCCCC2)c2cc(NC(=O)Nc3ccc(Cl)cc3)ccc2n1 |  | 0.023 (≈ 0.0509 µM) | 0.5 (≈ 1.11 µM) |  | 64.9 |
| Cc1cc(NC(=O)c2ccccc2Cl)c2cc(NC(=O)Nc3ccc(Cl)c(C(F)(F)F)c3)ccc2n1 |  | 0.0356 (≈ 0.0667 µM) |  |  | 270.9 |
| Cc1cc(NC(=O)c2ccccc2)c2cc(NC(=O)Nc3ccc(C)c(Cl)c3)ccc2n1 |  |  | 2 (≈ 4.5 µM) |  |  |
| Cc1cc(NC(=O)c2ccccc2)c2cc(NC(=O)Nc3ccc(F)c(Cl)c3)ccc2n1 |  |  | 10 (≈ 22.3 µM) |  |  |
| Cc1cc(NC(=O)c2cccc(Cl)c2)c2cc(NC(=O)Nc3cc(Cl)cc(Cl)c3)ccc2n1 |  | 0.218 (≈ 0.436 µM) | 2 (≈ 4 µM) |  | 187.7 |
| Cc1cc(NC(=O)c2ccccc2)c2cc(NC(=O)Nc3ccc(F)cc3)ccc2n1 |  |  | 10 (≈ 24.1 µM) |  |  |
| Cc1cc(NC(=O)c2ccco2)c2cc(NC(=O)Nc3ccc(Br)cc3)ccc2n1 |  | 0.0571 (≈ 0.123 µM) | 1 (≈ 2.15 µM) |  | 1547 |
| Cc1cc(NC(=O)c2ccccc2Cl)c2cc(NC(=O)Nc3ccc(Cl)cc3)ccc2n1 |  |  | 2 (≈ 4.3 µM) |  |  |
| Cc1cc(NC(=O)c2ccccc2)c2cc(NC(=O)Nc3cccc(C#N)c3)ccc2n1 |  |  | 10 (≈ 23.7 µM) |  |  |
| CCN1CCN(CC(=O)Nc2cc(C)nc3ccc(NC(=O)Nc4cccc(C(F)(F)F)c4)cc23)CC1 |  | 0.028 (≈ 0.0544 µM) | 0.5 (≈ 0.972 µM) |  |  |
| Cc1cc(NC(=O)c2cccc(Cl)c2)c2cc(NC(=O)Nc3cccc(F)c3)ccc2n1 |  |  | > 50 |  |  |
| CC(=O)Nc1cc(C)nc2ccc(NC(=O)Nc3ccc(C(C)=O)cc3)cc12 |  |  | 10 (≈ 26.6 µM) |  |  |
| CC(=O)Nc1cc(C)nc2ccc(NC(=O)Nc3ccc(Cl)cc3)cc12 |  |  | 10 (≈ 27.1 µM) |  |  |
| Cc1cc(NC(=O)c2ccccc2Cl)c2cc(NC(=O)Nc3cccc(C#N)c3)ccc2n1 | 12.11 | 0.0284 (≈ 0.0623 µM) | 1 (≈ 2.19 µM) | 6.05 | 2401.9 |
| Cc1cc(NC(=O)CN2CCN(C)CC2)c2cc(NC(=O)Nc3cccc(F)c3)ccc2n1 |  |  | 10 (≈ 22.2 µM) |  |  |
| CC(=O)Nc1cc(C)nc2ccc(NC(=O)Nc3cc(Cl)cc(Cl)c3)cc12 |  |  | 2 (≈ 4.96 µM) |  |  |
| Cc1cc(NC(=O)c2cccc(Cl)c2)c2cc(NC(=O)Nc3ccc(C)c(Cl)c3)ccc2n1 |  |  | 10 (≈ 20.9 µM) |  |  |
| Cc1cc(NC(=O)c2ccccc2)c2cc(NC(=O)Nc3ccc(Cl)cc3)ccc2n1 |  |  | > 50 |  |  |
| Cc1cc(NC(=O)c2ccccc2)c2cc(NC(=O)Nc3cccc(Cl)c3)ccc2n1 |  |  | 50 (≈ 116 µM) |  |  |

| SMILES | Activity [1] [%] | IC50 [2] [µg/mL] | MIC [3] [µg/mL] | Activity [4] [%] | Selectivity Index [5] |
| --- | --- | --- | --- | --- | --- |
| Cc1cc(NC(=O)c2cccc(Cl)c2)c2cc(NC(=O)Nc3cccc(Cl)c3C)ccc2n1 |  | 0.034 (≈ 0.0709 µM) | 1 (≈ 2.09 µM) |  | 184.5 |
| Cc1cc(NC(=O)c2ccccc2)c2cc(NC(=O)Nc3cccc(C(F)(F)F)c3)ccc2n1 |  |  | 10 (≈ 21.5 µM) |  |  |
| CC(=O)c1cccc(NC(=O)Nc2ccc3nc(C)cc(NC(=O)c4cccc(Cl)c4)c3c2)c1 |  |  | 10 (≈ 21.1 µM) |  |  |
| Cc1cc(NC(=O)CN2CCN(C)CC2)c2cc(NC(=O)Nc3cccc(Cl)c3C)ccc2n1 |  |  | > 10 |  |  |
| Cc1cc(NC(=O)c2cccc(Cl)c2)c2cc(NC(=O)Nc3cccc(C(F)(F)F)c3)ccc2n1 |  | 0.0099 (≈ 0.0198 µM) |  |  | 6014.2 |
| Cc1cc(NC(=O)c2ccccc2)c2cc(NC(=O)Nc3ccc(Br)cc3)ccc2n1 |  |  | 10 (≈ 21 µM) |  |  |
| Cc1cc(NC(=O)c2cccc(Cl)c2)c2cc(NC(=O)Nc3cccc(Cl)c3)ccc2n1 |  |  | 50 (≈ 107 µM) |  |  |
| Cc1cc(NC(=O)c2cccc(Cl)c2)c2cc(NC(=O)Nc3ccc(Cl)c(C(F)(F)F)c3)ccc2n1 |  |  | > 10 |  |  |
| CC(=O)c1cccc(NC(=O)Nc2ccc3nc(C)cc(NC(=O)CN4CCCCC4)c3c2)c1 |  |  |  |  | 214.4 |
| Cc1cc(NC(=O)CN2CCN(C)CC2)c2cc(NC(=O)Nc3ccc(F)cc3)ccc2n1 |  |  | 2 (≈ 4.44 µM) |  |  |
| Cc1cc(NC(=O)c2cccc(Cl)c2)c2cc(NC(=O)Nc3ccc(Br)cc3)ccc2n1 |  |  | 2 (≈ 3.92 µM) |  |  |
| CC(=O)c1cccc(NC(=O)Nc2ccc3nc(C)cc(NC(=O)c4ccccc4Cl)c3c2)c1 |  |  | 2 (≈ 4.23 µM) |  |  |
| CC(=O)c1ccc(NC(=O)Nc2ccc3nc(C)cc(NC(=O)c4ccccc4)c3c2)cc1 |  |  | 50 (≈ 114 µM) |  |  |
| Cc1cc(NC(=O)CN2CCCCC2)c2cc(NC(=O)Nc3cc(Cl)cc(Cl)c3)ccc2n1 |  | 0.0288 (≈ 0.0592 µM) | 0.5 (≈ 1.03 µM) |  | 396.9 |
| Cc1cc(NC(=O)CN2CCN(C)CC2)c2cc(NC(=O)Nc3cccc(C#N)c3)ccc2n1 |  |  | 2 (≈ 4.37 µM) |  |  |
| Cc1cc(NC(=O)c2ccco2)c2cc(NC(=O)Nc3ccc(Cl)cc3)ccc2n1 | 13.2 | 0.0139 (≈ 0.033 µM) | 0.5 (≈ 1.19 µM) | 2.95 | 3909.5 |
| Cc1cc(NC(=O)c2cccc(Cl)c2)c2cc(NC(=O)Nc3ccc(Cl)c(Cl)c3)ccc2n1 |  |  | 10 (≈ 20 µM) |  |  |
| Cc1cc(NC(=O)c2ccccc2Cl)c2cc(NC(=O)Nc3cccc(C(F)(F)F)c3)ccc2n1 |  |  | 2 (≈ 4.01 µM) |  |  |
| Cc1cc(NC(=O)c2ccccc2)c2cc(NC(=O)Nc3cccc(Cl)c3C)ccc2n1 |  |  | 50 (≈ 112 µM) |  |  |
| Cc1cc(NC(=O)c2ccccc2Cl)c2cc(NC(=O)Nc3ccc(Br)cc3)ccc2n1 | 8.8 |  | 2 (≈ 3.92 µM) | 1.9 |  |
| CC(=O)c1ccc(NC(=O)Nc2ccc3nc(C)cc(NC(=O)c4ccco4)c3c2)cc1 |  |  | 10 (≈ 23.3 µM) |  |  |
| Cc1cc(NC(=O)c2ccco2)c2cc(NC(=O)Nc3ccc(C)c(Cl)c3)ccc2n1 | 21.1 | 0.135 (≈ 0.31 µM) | 0.5 (≈ 1.15 µM) | 0.61 | 524.7 |
| Cc1cc(NC(=O)CN2CCN(C)CC2)c2cc(NC(=O)Nc3cccc(C(F)(F)F)c3)ccc2n1 | 21.9 | 0.0008 (≈ 0.0016 µM) | 0.25 (≈ 0.499 µM) | 2.5 | 2594.9 |

| SMILES | Activity [1] [%] | IC50 [2] [µg/mL] | MIC [3] [µg/mL] | Activity [4] [%] | Selectivity Index [5] |
| --- | --- | --- | --- | --- | --- |
| Cc1cc(NC(=O)c2ccccc2Cl)c2cc(NC(=O)Nc3ccc(F)cc3)ccc2n1 |  |  | 50 (≈ 111 µM) |  |  |
| CC(=O)Nc1cc(C)nc2ccc(NC(=O)Nc3ccc(C)c(Cl)c3)cc12 |  |  | 50 (≈ 131 µM) |  |  |
| CC(=O)c1cccc(NC(=O)Nc2ccc3nc(C)cc(NC(=O)c4ccccc4)c3c2)c1 |  |  | 10 (≈ 22.8 µM) |  |  |
| CCN(CC)CCCC(C)Nc1ccnc2cc(Cl)ccc12 (configuration not stated) [CHLOROQUINE] |  |  | 0.015 (≈ 0.0469 µM) |  |  |
| Cc1cc(NC(=O)c2ccccc2Cl)c2cc(NC(=O)Nc3cccc(Cl)c3C)ccc2n1 |  |  | 10 (≈ 20.9 µM) |  |  |
| Cc1cc(NC(=O)c2ccccc2)c2cc(NC(=O)Nc3ccc(Cl)c(C(F)(F)F)c3)ccc2n1 |  | 0.0194 (≈ 0.0389 µM) | 1 (≈ 2 µM) |  |  |
| Cc1cc(NC(=O)c2ccccc2Cl)c2cc(NC(=O)Nc3cc(Cl)cc(Cl)c3)ccc2n1 |  | 0.0217 (≈ 0.0434 µM) |  |  | 505 |
| Cc1cc(NC(=O)c2ccccc2Cl)c2cc(NC(=O)Nc3ccc(C)c(Cl)c3)ccc2n1 | 5.08 | 0.0445 (≈ 0.0928 µM) | 1 (≈ 2.09 µM) | 2.15 | 205.1 |
| Cc1cc(NC(=O)c2ccccc2Cl)c2cc(NC(=O)Nc3ccc(F)c(Cl)c3)ccc2n1 |  |  | 10 (≈ 20.7 µM) |  |  |
| Cc1cc(NC(=O)c2cccc(Cl)c2)c2cc(NC(=O)Nc3ccc(F)cc3)ccc2n1 |  |  | 10 (≈ 22.3 µM) |  |  |
| Cc1cc(NC(=O)c2ccccc2Cl)c2cc(NC(=O)Nc3cccc(F)c3)ccc2n1 |  |  | 2 (≈ 4.46 µM) |  |  |
| Cc1cc(NC(=O)CN2CCN(C)CC2)c2cc(NC(=O)Nc3ccc(Cl)cc3)ccc2n1 |  | 0.005 (≈ 0.0107 µM) | 0.5 (≈ 1.07 µM) |  |  |
| CC(=O)c1ccc(NC(=O)Nc2ccc3nc(C)cc(NC(=O)CN4CCN(C)CC4)c3c2)cc1 |  | 0.014 (≈ 0.0295 µM) | 1 (≈ 2.11 µM) |  |  |
| Cc1cc(NC(=O)c2ccccc2)c2cc(NC(=O)Nc3cccc(F)c3)ccc2n1 |  |  | 10 (≈ 24.1 µM) |  |  |
| Cc1cc(NC(=O)c2cccc(Cl)c2)c2cc(NC(=O)Nc3ccc(F)c(Cl)c3)ccc2n1 | 15.5 | 0.0682 (≈ 0.141 µM) |  | 3.76 | 125.6 |
| Cc1cc(NC(=O)c2ccccc2)c2cc(NC(=O)Nc3ccc(Cl)c(Cl)c3)ccc2n1 |  | 0.0109 (≈ 0.0234 µM) | 1 (≈ 2.15 µM) |  |  |
| CCN1CCN(CC(=O)Nc2cc(C)nc3ccc(NC(=O)Nc4ccc(C)c(Cl)c4)cc23)CC1 |  | 0.0035 (≈ 0.00707 µM) | 0.5 (≈ 1.01 µM) |  |  |
| Cc1cc(NC(=O)c2ccco2)c2cc(NC(=O)Nc3ccc(Cl)c(C(F)(F)F)c3)ccc2n1 |  | 0.0099 (≈ 0.0203 µM) |  |  | 713.3 |
| Cc1cc(NC(=O)CN2CCCCC2)c2cc(NC(=O)Nc3ccc(Cl)c(Cl)c3)ccc2n1 |  | 0.0758 (≈ 0.156 µM) | 0.25 (≈ 0.514 µM) |  | 524.2 |
| Cc1cc(NC(=O)c2cccc(Cl)c2)c2cc(NC(=O)Nc3cccc(C#N)c3)ccc2n1 |  |  | 1 (≈ 2.19 µM) |  |  |
| Cc1cc(NC(=O)c2ccccc2Cl)c2cc(NC(=O)Nc3ccc(Cl)c(Cl)c3)ccc2n1 |  | 0.194 (≈ 0.389 µM) | 1 (≈ 2 µM) |  | 16.8 |
| Cc1cc(NC(=O)c2ccco2)c2cc(NC(=O)Nc3cc(Cl)cc(Cl)c3)ccc2n1 |  |  | 2 (≈ 4.39 µM) |  |  |
